In ChEMBL document CHEMBL1126604, “Synthesis and antiviral activity of 5-thien-2-yl-2'-deoxyuridine analogues” (1993):
Values after ≈ are worked out from the molar mass of the structure shown.

How the values were obtained:
Format in all cases: functional
[1] = system: Cytomegalovirus; experiment: Minimum inhibitory concentration required to reduce cytomegalo virus (CMV (AD-169)) virus-induced cytopathicity by 50%; settings: Human betaherpesvirus 5
[2] = system: Cytomegalovirus; experiment: Minimum inhibitory concentration required to reduce cytomegalo virus (CMV (Davis)) virus-induced cytopathicity by 50%; settings: Human betaherpesvirus 5
[3] = system: Human alphaherpesvirus 1; experiment: Minimum inhibitory concentration required to reduce herpes simplex virus-1 (HSV-1 (KOS)) virus-induced cytopathicity by 50%
[4] = system: Human alphaherpesvirus 1; experiment: Minimum inhibitory concentration required to reduce herpes simplex virus-1 (HSV-1 (McIntyre)) virus-induced cytopathicity by 50%
[5] = system: Human alphaherpesvirus 2; experiment: Minimum inhibitory concentration required to reduce herpes simplex virus-2 (HSV-2 (G)) virus-induced cytopathicity by 50%
[6] = system: Human alphaherpesvirus 2; experiment: Minimum inhibitory concentration required to reduce herpes simplex virus-2 (HSV-2 (Lyons)) virus-induced cytopathicity by 50%
[7] = system: Human alphaherpesvirus 1; experiment: Minimum inhibitory concentration required to reduce thymidine kinase deficient-HSV-1 (B2006) virus-induced cytopathicity by 50%
[8] = system: Human alphaherpesvirus 1; experiment: Minimum inhibitory concentration required to reduce thymidine kinase deficient-HSV-1 (VMW 1837) virus-induced cytopathicity by 50%
[9] = system: Human alphaherpesvirus 3; experiment: Minimum inhibitory concentration required to reduce TK-VZV (07-1) virus-induced cytopathicity by 50%
[10] = system: Human alphaherpesvirus 3; experiment: Minimum inhibitory concentration required to reduce TK-VZV (YS/R) virus-induced cytopathicity by 50%
[11] = system: Vesicular stomatitis virus; experiment: Minimum inhibitory concentration required to reduce VSV virus-induced cytopathicity by 50%
[12] = system: Vaccinia virus; experiment: Minimum inhibitory concentration required to reduce vaccinia virus (VV) virus-induced cytopathicity by 50%; settings: Orthopoxvirus vaccinia
[13] = system: Cell line; experiment: Minimum concentration required to cause a microscopically detectable alteration of human cells morphology
In short: (§1)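 Cytotoxicity read as the minimum concentration causing a microscopically detectable alteration of normal cell morphology. Cells were human embryonic skin-muscle (E6SM) or human embryonic lung (HEL), seeded in 96-well plates.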

[14] = system: Human alphaherpesvirus 3; experiment: Minimum inhibitory concentration required to reduce Varicella-Zoster virus (VZV (Oka)) virus-induced cytopathicity by 50%
[15] = system: Human alphaherpesvirus 1; experiment: Minimum inhibitory concentration required to reduce herpes simplex virus-1 (HSV-1 (F)) virus-induced cytopathicity by 50%
[16] = Minimum inhibitory concentration required to reduce virus-induced cell growth by 50%; settings: Homo sapiens
[17] = system: Human alphaherpesvirus 2; experiment: Minimum inhibitory concentration required to reduce herpes simplex virus-2 (HSV-2 (196)) virus-induced cytopathicity by 50%
[18] = system: Cell line; experiment: Minimum concentration required to cause a microscopically detectable alteration of cell morphology; settings: Homo sapiens; in short: as §1
[19] = system: Human alphaherpesvirus 1; experiment: Minimum inhibitory concentration required to reduce TK-HSV-1 (B2006) virus-induced cytopathicity by 50%

| Structure (SMILES) | MIC [1] | MIC [2] | MIC [3] | MIC [4] | MIC [5] | MIC [6] | MIC [7] | MIC [8] | MIC [9] | MIC [10] | MIC [11] | MIC [12] | MIC [13] | MIC [14] | MIC [15] | MIC [16] | MIC [17] | MIC [18] | MIC [19] |
| --- | --- | --- | --- | --- | --- | --- | --- | --- | --- | --- | --- | --- | --- | --- | --- | --- | --- | --- | --- |
| O=c1[nH]c(=O)n([C@H]2C[C@H](O)[C@@H](CO)O2)cc1-c1ccoc1 | 80 µg/mL (≈ 272 µM) | 80 µg/mL (≈ 272 µM) | 0.5 µg/mL (≈ 1.7 µM) | 0.07 µg/mL (≈ 0.238 µM) | 150 µg/mL (≈ 510 µM) | 30 µg/mL (≈ 102 µM) | 100 µg/mL (≈ 340 µM) | > 200 µg/mL | > 40 µg/mL | > 40 µg/mL | > 200 µg/mL | > 40 µg/mL | > 40 µg/mL | 50 µg/mL (≈ 170 µM) | 0.5 µg/mL (≈ 1.7 µM) | > 50 µg/mL | 150 µg/mL (≈ 510 µM) |  |  |
| O=c1[nH]c(=O)n([C@H]2C[C@H](O)[C@@H](CO)O2)cc1-c1cccs1 | 60 µg/mL (≈ 193 µM) | 40 µg/mL (≈ 129 µM) | 1.5 µg/mL (≈ 4.83 µM) | 0.3 µg/mL (≈ 0.967 µM) | 50 µg/mL (≈ 161 µM) | 20 µg/mL (≈ 64.4 µM) | > 100 µg/mL | > 100 µg/mL | 8 µg/mL (≈ 25.8 µM) | 30 µg/mL (≈ 96.7 µM) | > 100 µg/mL | 20 µg/mL (≈ 64.4 µM) |  | 3 µg/mL (≈ 9.67 µM) | 0.35 µg/mL (≈ 1.13 µM) | 45 µg/mL (≈ 145 µM) | 50 µg/mL (≈ 161 µM) | 100 µg/mL (≈ 322 µM) |  |
| C#Cc1ccc(-c2cn([C@H]3C[C@H](O)[C@@H](CO)O3)c(=O)[nH]c2=O)s1 | > 10 µg/mL | > 10 µg/mL | 0.4 µg/mL (≈ 1.2 µM) | 0.2 µg/mL (≈ 0.598 µM) | > 200 µg/mL | > 200 µg/mL |  | > 200 µg/mL | 5 µg/mL (≈ 15 µM) | 17 µg/mL (≈ 50.8 µM) | > 200 µg/mL | > 200 µg/mL |  | 0.25 µg/mL (≈ 0.748 µM) | 0.2 µg/mL (≈ 0.598 µM) | 14 µg/mL (≈ 41.9 µM) | > 200 µg/mL | 400 µg/mL (≈ 1200 µM) | > 200 µg/mL |
| C=Cc1ccc(-c2cn([C@H]3C[C@H](O)[C@@H](CO)O3)c(=O)[nH]c2=O)s1 | > 1 µg/mL | > 1 µg/mL | 1 µg/mL (≈ 2.97 µM) |  | > 200 µg/mL |  | > 200 µg/mL | > 200 µg/mL | 7 µg/mL (≈ 20.8 µM) | 10 µg/mL (≈ 29.7 µM) | > 200 µg/mL | 70 µg/mL (≈ 208 µM) |  | 7 µg/mL (≈ 20.8 µM) |  | 3.5 µg/mL (≈ 10.4 µM) |  | 400 µg/mL (≈ 1190 µM) |  |
| Cc1ccc(-c2cn([C@H]3C[C@H](O)[C@@H](CO)O3)c(=O)[nH]c2=O)s1 | > 40 µg/mL | > 40 µg/mL | 0.2 µg/mL (≈ 0.617 µM) | 0.7 µg/mL (≈ 2.16 µM) | 50 µg/mL (≈ 154 µM) | 20 µg/mL (≈ 61.7 µM) | 400 µg/mL (≈ 1230 µM) | 150 µg/mL (≈ 462 µM) | > 40 µg/mL | > 40 µg/mL | > 400 µg/mL | > 200 µg/mL |  | 0.08 µg/mL (≈ 0.247 µM) | 0.2 µg/mL (≈ 0.617 µM) | > 50 µg/mL | 150 µg/mL (≈ 462 µM) | > 200 µg/mL |  |
| C[Si](C)(C)C#Cc1ccc(-c2cn([C@H]3C[C@H](O)[C@@H](CO)O3)c(=O)[nH]c2=O)s1 | > 10 µg/mL | > 10 µg/mL | 0.07 µg/mL (≈ 0.172 µM) |  | > 40 µg/mL |  | > 40 µg/mL | > 40 µg/mL | 21 µg/mL (≈ 51.7 µM) | 20 µg/mL (≈ 49.2 µM) | > 40 µg/mL | > 40 µg/mL |  | 0.2 µg/mL (≈ 0.492 µM) |  | 10 µg/mL (≈ 24.6 µM) |  | 100 µg/mL (≈ 246 µM) |  |
